Source: the array DNA melting data of Ke et al. (doi:10.1101/2024.01.08.574731)

Columns and labels:
[1] = folding enthalpy; higher = less favourable; fluorescence melt of hairpins on a sequencing array, two-state fit; details: sodium 0.088 M
Method in brief: (§1)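 Two-state fits, bootstrapped, provided melting temperature and folding enthalpy from Cy3 fluorescence normalised to pre-quench Cy3 and to control constructs. Library hairpins with annealed Cy3 and quencher oligos were imaged on a sequenced MiSeq flow cell in 50 mM Na-HEPES pH 8.0, 25 mM NaCl, at 2.5 °C intervals up to 60 °C. Four replicates were combined with inverse-variance weighting. A 9.35 °C upward shift was applied to fitted temperatures to match UV melts.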

[2] = melting temperature; fluorescence melt of hairpins on a sequencing array, two-state fit, raised by 9.35 °C to match UV melts; details: sodium 0.088 M
Method in brief: as §1

Row | Sequence | folding enthalpy [1] | Tm [2]
1 | GCTGGTGAAAACCAGC ((((((....)))))) | -22.6 kcal/mol | 69.1 °C
2 | GAAACAGCGAAAGCTTTC (((..(((....)))))) | -15.3 kcal/mol | 29.1 °C
3 | AGAACGAAAGTTCT (((((....))))) | -19.9 kcal/mol | 53.1 °C
4 | ACCTCGAAAGAGGT (((((....))))) | -19.9 kcal/mol | 59.5 °C
5 | GCAAGCGAAAGCTTTTGC ((((((....)))..))) | -12.8 kcal/mol | 42.2 °C
6 | GATCCAAAGTGGATC ((((((...)))))) | -30.9 kcal/mol | 48.8 °C
7 | GCATCACGAAAGTGGTGC (((.(((....))).))) | -37.8 kcal/mol | 64.3 °C
8 | GGGACCGAAAGGTGGCCC ((((((....)))..))) | -19 kcal/mol | 45.5 °C
9 | GGTTGGACGAAAGTCACC (((..(((....)))))) | -12.2 kcal/mol | 34.1 °C
10 | GGAAGCGGAAACGTTTCC ((((.((....)).)))) | -39.7 kcal/mol | 49.8 °C
11 | GCTGTGCGAAAGCCCGGC ((.(.((....)).).)) | -20 kcal/mol | 46.8 °C
12 | GATCCAATCATGGATC ((((((....)))))) | -37.5 kcal/mol | 50.8 °C
13 | GTAATACGAAAGTACTAC (((.(((....))).))) | -16.9 kcal/mol | 31.1 °C
14 | GAGGGCGAAAGCCAGCTC ((((((....)))..))) | -13.7 kcal/mol | 46.7 °C
15 | CCTATGAAAATAGG (((((....))))) | -14.2 kcal/mol | 41.2 °C
16 | GATCTCAATTGAGATC ((((((....)))))) | -38 kcal/mol | 53.1 °C
17 | GTTGCGACGAAAGTCAAC (((..(((....)))))) | -16.8 kcal/mol | 33.5 °C
18 | GTCTTAACGAAAGTTGAC (((..(((....)))))) | -15.8 kcal/mol | 31.9 °C
19 | GGCCAACGAAAGTTGCC (((.(((....)))))) | -20 kcal/mol | 54.3 °C
20 | GTGCTACGAAAGTAACAC (((.(((....))).))) | -32.7 kcal/mol | 46.7 °C
21 | GATACCCGAAAGGGCATC (((.(((....))).))) | -18.8 kcal/mol | 49.5 °C
22 | GGAGTCGAAAGACTTCC ((((((....))).))) | -21.2 kcal/mol | 48.7 °C
23 | GCAACCGAAAGGTCTTGC ((((((....)))..))) | -16.5 kcal/mol | 35.7 °C

Row | Sequence | folding enthalpy [1] | Tm [2]
24 | GATCACGATCGTGATC ((((((....)))))) | -47.4 kcal/mol | 59.6 °C
25 | GGTCGAGGAAACTCAACC (((.(((....))).))) | -29.5 kcal/mol | 37 °C
26 | GCGAGCTTCGC ((((...)))) | -18.5 kcal/mol | 49 °C
27 | GGACGAGCGAAAGCTTCC (((..(((....)))))) | -9.29 kcal/mol | 29.5 °C
28 | GTCCATCCGAAAGGAGAC (((..(((....)))))) | -14.8 kcal/mol | 24.8 °C
29 | GAACCAGAAATGGTTC ((((((....)))))) | -33.6 kcal/mol | 54.2 °C
30 | GATCGTAACTACGATC ((((((....)))))) | -41.6 kcal/mol | 56 °C
31 | TAGTTGAAAAACTA (((((....))))) | -11.8 kcal/mol | 27.4 °C
32 | GGGCTGCGAAAGCACCC (((.(((....)))))) | -21.4 kcal/mol | 57.2 °C
33 | GGGACGCCGAAAGGCCCC (((..(((....)))))) | -13.7 kcal/mol | 45.4 °C
34 | GGATACGAAAGTAGGTCC ((((((....)))..))) | -8.27 kcal/mol | 28.4 °C
35 | GCTAGAGGAAACTTTAGC ((((.((....)).)))) | -20.8 kcal/mol | 35 °C
36 | GTCGACCGAAAGGTAGAC (((.(((....))).))) | -36.4 kcal/mol | 59.8 °C
37 | CGAATCGGAAACGACTCG (((.(((....))).))) | -36.2 kcal/mol | 42.1 °C
38 | GTTGAGGGAAACCCCAAC ((((.((....)).)))) | -26.1 kcal/mol | 43.3 °C
39 | GAGATGGGAAACTATCTC (((((.(....).))))) | -32 kcal/mol | 40.7 °C
40 | GGAATCGAAAGATTCC ((((((....)))))) | -32.3 kcal/mol | 64.3 °C
41 | GGCGACGAAAGTCGTGCC ((((((....)))..))) | -12.7 kcal/mol | 51.2 °C
42 | GCTTTTGGAAACAAAAAC (.(((((....))))).) | -13.2 kcal/mol | 26.6 °C
43 | GGTTATCGAAAGATCACC (((.(((....))).))) | -30.4 kcal/mol | 42.3 °C
44 | GGTGAAGGAAACTCCACC ((((.((....)).)))) | -31.3 kcal/mol | 39 °C
45 | GCAAACGGAAACGTTTAC (.(((((....))))).) | -18.7 kcal/mol | 38.4 °C
46 | GATCTCCCGTGAGATC ((((((....)))))) | -35.4 kcal/mol | 52.5 °C

Row | Sequence | folding enthalpy [1] | Tm [2]
47 | GATCGTTGCGACGATC ((((((....)))))) | -41.2 kcal/mol | 60.7 °C
48 | GGCCTCGGAAACGGGGTC (.((.((....)).)).) | -37.2 kcal/mol | 48.6 °C
49 | GGTTAAGGAAACTTAATC (.(((((....))))).) | -21.7 kcal/mol | 31.7 °C
50 | GCCGCTGGAAACAGCGAC (.(((((....))))).) | -13.9 kcal/mol | 52.6 °C
51 | GCGTCCGGAAACGAACGC ((((.((....)).)))) | -42.8 kcal/mol | 54.7 °C
52 | CGAGCGGAAACGCTCTCG ((((((....)))..))) | -8.45 kcal/mol | 40.5 °C
53 | GGCTGGGGAAACTCAGCC (((((.(....).))))) | -38.7 kcal/mol | 57 °C
54 | GGGGCTCGAAAGAGTCCC (((.(((....))).))) | -42.8 kcal/mol | 67.7 °C
55 | GTGCTGGGAAACCAACAC (((.(((....))).))) | -36.9 kcal/mol | 44 °C
56 | GATAGGCGAAAGCCAATC (((.(((....))).))) | -19 kcal/mol | 43 °C
57 | GCTGGGCGAAAGCTAAGC (((..((....))..))) | -22.1 kcal/mol | 53.9 °C
58 | GCCCTGCGAAAGCGGTGC ((.(.((....)).).)) | -20.2 kcal/mol | 48 °C
59 | GATCGTTGGACGATC ((((((...)))))) | -35.1 kcal/mol | 54.8 °C
60 | GTAGGCACGAAAGTGTAC (((..(((....)))))) | -13.6 kcal/mol | 29.8 °C
61 | GCTGAGCGAAAGCGGAGC (((..((....))..))) | -26.9 kcal/mol | 62.4 °C
62 | GTATACTCGAAAGAGTAC (((..(((....)))))) | -11.6 kcal/mol | 35 °C
63 | GGAAAGCCGAAAGGCTCC (((..(((....)))))) | -11.2 kcal/mol | 42.2 °C
64 | GGTCAACCGAAAGGTACC (((..(((....)))))) | -15.9 kcal/mol | 35.1 °C
65 | GATCATGCTGATGATC ((((((....)))))) | -38.5 kcal/mol | 47.3 °C
66 | GTGTACGGAAACGTATGC (..((((....))))..) | -26.7 kcal/mol | 39.5 °C
67 | GCGTACACACGC ((((....)))) | -23.9 kcal/mol | 51.4 °C
68 | GGCGAAGGAAACCTCGCC (((((.(....).))))) | -46.7 kcal/mol | 55.3 °C
69 | GCTTCGCGAAAGCGACGC ((.((((....)))).)) | -22.5 kcal/mol | 60.9 °C

Row | Sequence | folding enthalpy [1] | Tm [2]
70 | GGCTGAACGAAAGTTGCC (((..(((....)))))) | -24.6 kcal/mol | 46.9 °C
71 | GGGACCGAAAGGTTCCC ((((((....))).))) | -26.7 kcal/mol | 60.4 °C
72 | GGAATCGAAAGATGATCC ((((((....)))..))) | -17.8 kcal/mol | 29 °C
73 | GATCTGTCCTCAGATC ((((((....)))))) | -46.8 kcal/mol | 51 °C
74 | GGCAGAGGAAACTCCGCC (((.(((....))).))) | -28.1 kcal/mol | 47.5 °C
75 | GCTAGTCGAAAGACAGC (((.(((....)))))) | -24.8 kcal/mol | 52.1 °C
76 | GCCTACGAAAGTACAGGC ((((((....)))..))) | -30.7 kcal/mol | 47.7 °C
77 | GCCGGGCGAAAGCTAGGC (((..((....))..))) | -34.4 kcal/mol | 66.6 °C
78 | GGATCCGAAAGGAAATCC ((((((....)))..))) | -25.9 kcal/mol | 38.2 °C
79 | GGCGACGGAAACGCCACC ((.(.((....)).).)) | -16.9 kcal/mol | 46 °C
80 | GAATACGAAAGTAATTC ((((((....))).))) | -13.6 kcal/mol | 34.1 °C
81 | GACTGGCGAAAGCCCGTC (((.(((....))).))) | -18.9 kcal/mol | 49.1 °C
82 | GCGTACGAAAGTAATCGC ((((((....)))..))) | -23.6 kcal/mol | 44.1 °C
83 | CGGAAACGGAAACGTCCG (((..(((....)))))) | -22.9 kcal/mol | 41.1 °C
84 | GTTGAGTCGAAAGACAAC (((..(((....)))))) | -14.6 kcal/mol | 31 °C
85 | GATTGCGAAAGCATTATC ((((((....)))..))) | -11.2 kcal/mol | 26.6 °C
86 | GACTTTCCGAAAGGAGTC (((..(((....)))))) | -13 kcal/mol | 29.6 °C
87 | CCTGAGAAATCAGG (((((....))))) | -19.4 kcal/mol | 44.8 °C
88 | GCCTTCGAAAGAAGTGGC ((((((....)))..))) | -22 kcal/mol | 44.5 °C
89 | GAAAGTGGAAACATTTTC ((((.((....)).)))) | -27.4 kcal/mol | 32.1 °C
90 | GGTACAGAAATGTACC ((((((....)))))) | -38 kcal/mol | 53 °C
91 | GAACTCGGAAACGAGTCC (.(((((....))))).) | -14.6 kcal/mol | 43.4 °C
92 | GTTTGCGAAAGCAAGAAC ((((((....)))..))) | -10 kcal/mol | 36.7 °C
